# The M2OR odorant receptor database
# Assays:
# Settings in all cases: stereoisomer not certain
# [1] = molecular target: T1, OR10A2 (Homo sapiens) (UniProt Q9H208)
# T1 sequence (whole entry): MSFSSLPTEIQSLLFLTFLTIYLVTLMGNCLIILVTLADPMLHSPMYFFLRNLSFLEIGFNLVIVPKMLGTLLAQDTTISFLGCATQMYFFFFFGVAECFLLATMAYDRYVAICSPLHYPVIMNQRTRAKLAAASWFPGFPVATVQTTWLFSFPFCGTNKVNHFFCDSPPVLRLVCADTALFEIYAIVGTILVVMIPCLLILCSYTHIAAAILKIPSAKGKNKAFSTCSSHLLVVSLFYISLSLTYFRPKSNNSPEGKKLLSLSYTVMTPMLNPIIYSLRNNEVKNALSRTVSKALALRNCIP
# Summary of the method: (§1)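 Values were gathered from published papers (main text and supplementary material), with extra details requested from the original authors when needed, and checked for typos and inconsistencies. Each receptor–molecule pair is called responsive (active) if the original authors judged the measured signal statistically different from baseline, and non-responsive (inactive) otherwise. Assay methods varied by source, often transient mammalian cell-line luciferase assays. Recorded details include cell line, G-protein, co-transfected protein and tags.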
# [2] = molecular target: T2, OR10A3 (Homo sapiens) (UniProt P58181)
# T2 sequence (whole entry): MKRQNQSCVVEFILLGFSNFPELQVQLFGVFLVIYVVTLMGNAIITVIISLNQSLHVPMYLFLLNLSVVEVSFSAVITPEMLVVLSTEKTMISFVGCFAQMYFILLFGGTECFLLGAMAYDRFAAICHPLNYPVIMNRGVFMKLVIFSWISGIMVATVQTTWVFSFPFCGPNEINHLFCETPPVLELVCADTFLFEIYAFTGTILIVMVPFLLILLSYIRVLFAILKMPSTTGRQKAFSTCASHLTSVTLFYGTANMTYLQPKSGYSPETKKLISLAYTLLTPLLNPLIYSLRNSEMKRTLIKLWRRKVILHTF
# Summary of the method: as §1
# [3] = molecular target: T3, OR10A4 (Homo sapiens) (UniProt Q9H209)
# T3 sequence (whole entry): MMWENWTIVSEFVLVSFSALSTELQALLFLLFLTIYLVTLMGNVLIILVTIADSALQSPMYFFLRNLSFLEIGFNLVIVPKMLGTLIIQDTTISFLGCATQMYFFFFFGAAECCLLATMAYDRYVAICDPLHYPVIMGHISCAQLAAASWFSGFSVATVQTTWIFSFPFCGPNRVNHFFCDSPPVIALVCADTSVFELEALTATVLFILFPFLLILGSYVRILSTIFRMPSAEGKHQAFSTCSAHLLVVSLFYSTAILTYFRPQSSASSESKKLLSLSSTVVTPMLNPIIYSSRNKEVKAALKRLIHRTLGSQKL
# Summary of the method: as §1
# [4] = molecular target: T4, OR10A5 (Homo sapiens) (UniProt Q9H207)
# T4 sequence (whole entry): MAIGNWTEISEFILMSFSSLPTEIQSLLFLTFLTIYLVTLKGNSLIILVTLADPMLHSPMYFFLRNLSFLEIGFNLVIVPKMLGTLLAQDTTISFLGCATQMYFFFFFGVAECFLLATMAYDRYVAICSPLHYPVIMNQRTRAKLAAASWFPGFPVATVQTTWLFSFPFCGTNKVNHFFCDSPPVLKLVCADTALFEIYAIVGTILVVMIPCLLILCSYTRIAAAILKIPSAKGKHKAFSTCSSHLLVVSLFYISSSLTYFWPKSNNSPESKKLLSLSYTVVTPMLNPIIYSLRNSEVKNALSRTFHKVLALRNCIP
# Summary of the method: as §1
# [5] = molecular target: T5, OR10A6 (Homo sapiens) (UniProt Q8NH74)
# T5 sequence (whole entry): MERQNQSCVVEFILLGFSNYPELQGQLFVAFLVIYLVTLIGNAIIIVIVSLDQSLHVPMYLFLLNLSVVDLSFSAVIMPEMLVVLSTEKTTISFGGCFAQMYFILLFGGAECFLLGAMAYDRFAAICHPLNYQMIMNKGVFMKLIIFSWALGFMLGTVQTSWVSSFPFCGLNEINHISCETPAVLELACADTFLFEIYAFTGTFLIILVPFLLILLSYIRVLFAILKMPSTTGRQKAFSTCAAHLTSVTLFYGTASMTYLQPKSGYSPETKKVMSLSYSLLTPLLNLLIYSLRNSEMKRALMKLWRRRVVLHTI
# Summary of the method: as §1
# [6] = molecular target: T6, OR10A7 (Homo sapiens) (UniProt Q8NGE5)
# T6 sequence (whole entry): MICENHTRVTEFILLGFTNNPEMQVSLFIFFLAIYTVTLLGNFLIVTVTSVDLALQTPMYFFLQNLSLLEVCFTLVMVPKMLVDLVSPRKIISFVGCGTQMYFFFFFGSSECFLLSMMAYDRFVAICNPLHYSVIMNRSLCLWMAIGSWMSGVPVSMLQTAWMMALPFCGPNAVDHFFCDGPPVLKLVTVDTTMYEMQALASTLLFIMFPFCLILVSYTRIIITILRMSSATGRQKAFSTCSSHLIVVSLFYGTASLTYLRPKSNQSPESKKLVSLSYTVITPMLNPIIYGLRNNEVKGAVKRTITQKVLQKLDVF
# Summary of the method: as §1
# [7] = molecular target: T7, OR10AD1 (Homo sapiens) (UniProt Q8NGE0)
# T7 sequence (whole entry): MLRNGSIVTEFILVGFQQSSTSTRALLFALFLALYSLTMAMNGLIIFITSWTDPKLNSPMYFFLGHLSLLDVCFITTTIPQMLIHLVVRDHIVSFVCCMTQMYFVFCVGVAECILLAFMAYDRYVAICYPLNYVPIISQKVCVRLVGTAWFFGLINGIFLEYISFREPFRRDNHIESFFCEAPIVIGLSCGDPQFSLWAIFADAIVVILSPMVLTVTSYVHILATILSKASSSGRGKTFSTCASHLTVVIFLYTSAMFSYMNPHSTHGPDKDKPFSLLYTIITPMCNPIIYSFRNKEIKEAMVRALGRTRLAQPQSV
# Summary of the method: as §1
# [8] = molecular target: T8, OR10AG1 (Homo sapiens) (UniProt Q8NH19)
# T8 sequence (whole entry): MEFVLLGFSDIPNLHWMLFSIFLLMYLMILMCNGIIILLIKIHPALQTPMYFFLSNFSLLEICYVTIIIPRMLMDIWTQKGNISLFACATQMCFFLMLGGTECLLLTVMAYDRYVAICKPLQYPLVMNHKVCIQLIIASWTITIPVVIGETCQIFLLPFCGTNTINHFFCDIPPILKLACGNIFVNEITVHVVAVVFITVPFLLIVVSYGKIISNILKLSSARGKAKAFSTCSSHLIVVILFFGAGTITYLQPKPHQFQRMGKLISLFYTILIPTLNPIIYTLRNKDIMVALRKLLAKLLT
# Summary of the method: as §1
# [9] = molecular target: T9, OR10C1 (Homo sapiens) (UniProt Q96KK4)
# T9 sequence (whole entry): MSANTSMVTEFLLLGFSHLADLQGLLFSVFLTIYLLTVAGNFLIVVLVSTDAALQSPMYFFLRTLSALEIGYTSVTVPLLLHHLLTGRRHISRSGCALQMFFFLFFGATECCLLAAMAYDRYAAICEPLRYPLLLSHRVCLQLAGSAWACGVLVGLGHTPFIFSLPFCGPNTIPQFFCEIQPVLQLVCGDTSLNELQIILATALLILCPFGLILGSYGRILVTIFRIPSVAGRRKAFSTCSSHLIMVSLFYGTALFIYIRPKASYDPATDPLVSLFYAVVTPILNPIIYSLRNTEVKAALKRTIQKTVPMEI
# Summary of the method: as §1
# [10] = molecular target: T10, OR10D3 (Homo sapiens) (UniProt Q8NH80)
# T10 sequence (whole entry): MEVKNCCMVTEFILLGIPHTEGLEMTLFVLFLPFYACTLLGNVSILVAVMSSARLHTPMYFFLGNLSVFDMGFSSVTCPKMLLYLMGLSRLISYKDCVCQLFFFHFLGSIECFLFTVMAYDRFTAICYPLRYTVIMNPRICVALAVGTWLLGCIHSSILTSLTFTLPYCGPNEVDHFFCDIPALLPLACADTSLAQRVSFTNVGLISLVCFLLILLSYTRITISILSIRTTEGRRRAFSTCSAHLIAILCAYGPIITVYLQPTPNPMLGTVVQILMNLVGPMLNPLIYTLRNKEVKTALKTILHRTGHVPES
# Summary of the method: as §1
# [11] = test system: T11, O5AN1
# T11 sequence (whole entry): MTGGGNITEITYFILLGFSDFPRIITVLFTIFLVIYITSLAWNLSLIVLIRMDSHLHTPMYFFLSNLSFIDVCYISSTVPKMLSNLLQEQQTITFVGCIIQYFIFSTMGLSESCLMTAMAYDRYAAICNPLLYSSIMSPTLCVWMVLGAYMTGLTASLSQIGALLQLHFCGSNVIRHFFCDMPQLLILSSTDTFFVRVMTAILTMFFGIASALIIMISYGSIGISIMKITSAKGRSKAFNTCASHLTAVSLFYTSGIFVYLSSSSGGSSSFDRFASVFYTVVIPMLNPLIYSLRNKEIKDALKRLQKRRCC
# Summary of the method: as §1
SMILES,odorant receptor agonist call [1],odorant receptor agonist call [2],odorant receptor agonist call [3],odorant receptor agonist call [4],odorant receptor agonist call [5],odorant receptor agonist call [6],odorant receptor agonist call [7],odorant receptor agonist call [8],odorant receptor agonist call [9],odorant receptor agonist call [10],odorant receptor agonist call [11]
CC(CO)CS (stereo unspecified),inactive,inactive,inactive,inactive,inactive,inactive,inactive,inactive,inactive,inactive,
CC1CCCCCCCCCCCC(=O)C1 (stereo unspecified),,,,,,,,,,,active
CCC(S)C(C)CO (stereo unspecified),inactive,inactive,inactive,inactive,inactive,inactive,inactive,inactive,inactive,inactive,
